Laboratory results as given in ChEMBL document CHEMBL1131020, “Synthesis of 7,8-(methylenedioxy)-1-phenyl-3,5-dihydro-4H-2, 3-benzodiazepin-4-ones as novel and potent noncompetitive AMPA receptor antagonists” (J Med Chem, 1998).

What was measured:
[1] = system: Mus musculus; assay: In vivo anticonvulsant activity in mouse determined by maximum electroshock induced seizure (MES) assay; format: functional
How it was run: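 Male NSA mice; compound in 10% Tween-80/water, iv, 5 min before test. Corneal electrodes deliver 50 mA, 60 pulses/s, 0.8-ms pulse width, 1-s d.c. Protection means no tonic hindlimb extension >90° within 30 s. Screened at 10 mg/kg (n = 8), then 4–5 doses (n = 15–24/dose). ED50 with 95% CI by Litchfield–Wilcoxon.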

[2] = organism: Rattus norvegicus; assay: In vitro inhibition of AMPA activated current in xenopus oocytes expressing rat cerebral cortex poly(A)+ RNA.; format: functional
How it was run: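 Two-electrode voltage clamp, holding -70 mV, of Xenopus oocytes injected with ~25 ng rat cerebral cortex poly(A)+ RNA, superfused in Ringer. Baseline current from 10 μM AMPA. Antagonist at increasing concentrations preapplied ~30 s, then coapplied with 10 μM AMPA. IC50 from four-parameter logistic fit to pooled data of 3–4 experiments, mean ± SEM.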

Structure (SMILES) | ED50 [1] | IC50 [2]
COc1cc2c(cc1OC)C(c1ccc(N)cc1)=NNC(=O)C2 | > 10 mg/kg | 180 µM
Nc1ccc(C2=NNC(=O)Cc3cc4c(cc32)OCO4)cc1 | 2.8 mg/kg | 2.7 µM
O=C1Cc2cc3c(cc2C(c2ccc(F)cc2)=NN1)OCO3 | > 10 mg/kg | 62 µM
O=C1Cc2cc3c(cc2C(c2ccccc2)=NN1)OCO3 | 12.9 mg/kg | 21 µM
O=C1Cc2cc3c(cc2C(c2ccc([N+](=O)[O-])cc2)=NN1)OCO3 | > 10 mg/kg | 56 µM
Cc1ccc(C2=NNC(=O)Cc3cc4c(cc32)OCO4)cc1 | 16 mg/kg | 15 µM
COc1ccc(C2=NNC(=O)Cc3cc4c(cc32)OCO4)cc1 |  | 23 µM
CC1=NN=C(c2ccc(N)cc2)c2cc3c(cc2C1)OCO3 [GYKI-52466] | 4.6 mg/kg | 6.9 µM
